Screens (PubChem)
This is a sample that favours compounds with a hit; in the whole collection about 2.3% have one here.
GSTO1 counter: inhibitors of recombinant GSTO1, primary screen, counter-screen for RBBP9 inhibitor project, biochemical, fluorescence polarization; activity-based probe fluorescence polarization; inhibition, % at 5.96 µM; Glutathione S-transferase omega-1 (Homo sapiens), P78417; 1.1% of 300,000 active; AID 1974, 2009;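 active = inhibition above the campaign mean inhibition plus 3 SD, cut at about 35% in these data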
Target sequence (P78417 whole entry, looked up): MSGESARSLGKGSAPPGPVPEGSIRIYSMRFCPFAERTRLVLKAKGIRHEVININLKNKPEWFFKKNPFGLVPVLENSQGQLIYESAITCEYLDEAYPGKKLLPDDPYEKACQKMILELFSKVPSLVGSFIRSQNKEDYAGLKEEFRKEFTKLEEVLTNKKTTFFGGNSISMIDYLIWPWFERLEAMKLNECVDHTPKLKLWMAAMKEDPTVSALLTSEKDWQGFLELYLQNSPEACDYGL
RBBP9 inhibitor: human RBBP9 inhibitors, primary screen, biochemical, fluorescence polarization, FP-Rh probe, HTS. Serine hydrolase RBBP9 (Homo sapiens), O75884. recombinant RBBP9. inhibition, % at 7.94 µM. 0.2% of 220,000 active. AID 1515, 2009;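 active = inhibition above the campaign mean of all tested compounds plus 3 SD, cut at about 14% in these data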
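Test system: recombinant human RBBP9. Quantity: 2.5 µM RBBP9 dispensing solution, before mixing. Detection: FP readout at 525/598 nm. Reagent: Serine-hydrolase probe FP-Rh, 375 nM pre-mixing. Measure: % inhibition. Control set: DMSO-treated enzyme wells and wells lacking RBBP9. Buffer or medium: Tris-NaCl-Pluronic buffer, pH 8.0. Times: preincubation 30 min plus labeling 45 min at 25 °C.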
PME-1 primary: PME-1 inhibitors via competitive probe labeling, primary screen, biochemical, fluorescence polarization, FP-Rh probe, HTS. Protein phosphatase methylesterase 1 (Homo sapiens), Q9Y570. recombinant PME-1. inhibition, % at 5.9 µM. 0.53% of 320,000 active;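 active = inhibition above the campaign mean of all compounds plus 3 SD, cut at about 26% in these data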;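 also: competitive labeling of PME-1 active site by serine hydrolase directed probe; inhibitors block probe labeling so polarization falls and inhibition rises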
Fam108B counter: mouse Fam108B serine hydrolase inhibitors, primary screen, counter-screen for RBBP9 inhibitor project, biochemical, fluorescence polarization; recombinant Fam108B, FP-Rh probe fluorescence polarization; inhibition, % at 9.51 µM; 0.33% of 300,000 active;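 active = inhibition above the screen mean inhibition plus 3 SD, computed separately per campaign, cut at about 18% in these data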;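 also: inhibitors lower polarization as less probe binds the enzyme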
PRMT1 inh: PRMT1 methyltransferase inhibitors, primary screen, biochemical, fluorescence polarization | Protein arginine N-methyltransferase 1 (Homo sapiens), Q99873 | recombinant PRMT1, activity-based probe fluorescence polarization | inhibition, % at 2.79 µM | 1.3% of 370,000 active | AID 652257, 2013;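 active = inhibition above about 21% made by adding two undisclosed values, limit read from the data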
Target sequence (Q99873 whole entry, looked up): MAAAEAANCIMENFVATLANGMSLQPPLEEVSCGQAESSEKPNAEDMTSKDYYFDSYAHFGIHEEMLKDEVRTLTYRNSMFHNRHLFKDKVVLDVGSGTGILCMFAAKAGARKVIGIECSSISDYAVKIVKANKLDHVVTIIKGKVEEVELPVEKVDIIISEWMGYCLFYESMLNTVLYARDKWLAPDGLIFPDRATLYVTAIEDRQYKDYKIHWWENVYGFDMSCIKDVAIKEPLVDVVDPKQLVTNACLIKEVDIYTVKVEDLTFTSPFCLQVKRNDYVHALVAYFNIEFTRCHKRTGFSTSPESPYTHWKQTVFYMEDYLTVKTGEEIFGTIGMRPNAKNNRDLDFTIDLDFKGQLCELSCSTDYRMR
PAD4 FP inh: human PAD4 inhibitors, primary screen, biochemical, fluorescence polarization, 1536-well format; 0.41% of 330,000 active; AID 485272, 2010; recombinant PAD4, RCA probe fluorescence polarization; inhibition, % at 6.36 µM; Protein-arginine deiminase type-4 (Homo sapiens), Q9UM07;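 active = percent inhibition above a cutoff equal to the mean of all tested compounds plus 3 SD, cut at about 15% in these data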
Hits are given with their value; . = inactive; / = not tested or not shown; ! = not active in a repeat.

SMILES	GSTO1 counter	RBBP9 inhibitor	PME-1 primary	Fam108B counter	PRMT1 inh	PAD4 FP inh
O=C(O)COc1ccc2c(c1)O/C(=C\c1ccco1)C2=O	.	/	.	.	24	.
CCOC(=O)c1c(-c2ccccc2)csc1NC(=O)CSc1ccccc1	.	.	.	.	.	.
O=S1(=O)CCOCCCN1Cc1cccc(F)c1	.	/	.	.	.	.
S=C(NCc1ccccc1)NCc1cccc(Cl)c1	/	/	/	/	.	/
O=C(COc1ccc2ccc(=O)oc2c1)Nc1ccc(N2CCCCC2)cc1	/	/	.	/	.	.
Cc1c(C(=O)O)oc2ccc(S(=O)(=O)NCCC3=CCCCC3)cc12	37	.	.	.	.	.
O=C(NCc1ccco1)c1cnn2c(C(F)(F)F)cc(-c3cccs3)nc12	.	.	.	.	23.3	.
Cc1ccc(-c2nn(-c3ccccc3)cc2NC(=O)CCl)cc1	68.6	.	.	.	.	.
COc1ccc(C(=O)c2sc3nc(-c4ccccc4)ccc3c2N)cc1	.	.	35	.	/	.
Cc1cc(C)c(NC(=O)CSc2nnc(-c3ccncc3)n2Cc2ccco2)c(Cl)c1	.	.	.	.	22.2	.
NC(=O)c1sc2nc(-c3ccccc3)c3c(c2c1N)CCCC3	.	.	33	.	25	.
O=C1C=CC2(C=C1)O[C@H](Cc1ccccc1)[C@@H](Cc1ccccc1)O2	/	/	/	/	51	/
Fc1ccc(Nc2nc(-c3ccncc3)nc3ccccc23)cc1F	.	.	.	.	.	.
CC(=O)c1ccc2c(c1)C1C=CCC1C(c1ccc(S(=O)(=O)N3CCOCC3)cc1)N2 (centres undefined)	.	.	.	.	.	.
COc1ccc(NC(=O)/C(Cl)=C(/Cl)S(=O)Cc2ccc(Cl)cc2)cn1 (centres undefined)	/	.	/	/	32.2	/
CCn1nc(C)cc1-c1nnc(SCC(=O)Nc2ccccc2)n1CCCOC	.	.	.	.	.	.
COc1cc(NC(=S)N2CCCC(CO)C2)cc(OC)c1 (centres undefined)	.	.	.	.	21	.
O=C(NC1CCN(Cc2ccc(F)cc2)CC1)c1ccccc1	.	/	.	.	.	.
Cc1c(NC(=O)C2CCCN(S(=O)(=O)c3ccc(Br)s3)C2)c(=O)n(-c2ccccc2)n1C (centres undefined)	/	/	/	/	.	/
O=C(CCl)Nc1ccc(Oc2cnc3ccccc3n2)cc1	86.5	.	.	.	.	.
O=C(NCc1ccccc1)NC12CC3CC(CC(C3)C1)C2	35	.	.	.	.	.
COC(=O)C1C(O)C(C)C(O)C(C)(O)/C=C\C=C(/C)C(=O)Nc2c(C)c(OC(C)=O)c3c(c2O)C(=O)C(C)=C2OCOC(=C23)/C(C)=C/C(C)(O)C(O)C(C)C1O (centres undefined)	59	.	.	.	.	.
O=C(COc1cccnc1[N+](=O)[O-])c1ccc(Cl)s1	35	.	.	.	52	.
COc1cc(N)c(Cl)cc1C(=O)N[C@H]1CCN(CCCOc2ccc(F)cc2)C[C@H]1OC	.	/	.	.	.	.
CCN(C(=O)COC(=O)c1ccccc1Nc1cccc(C)c1C)C1CCS(=O)(=O)C1 (centres undefined)	.	.	.	.	.	.
SMILES	GSTO1 counter	RBBP9 inhibitor	PME-1 primary	Fam108B counter	PRMT1 inh	PAD4 FP inh
COc1ccc(N(CC(=O)Nc2ccc3c(c2)OCCO3)S(C)(=O)=O)c(OC)c1	.	.	.	.	.	.
Cc1c(Cl)cccc1NC(=S)NC1CCN(Cc2ccccc2)CC1	.	.	.	.	.	.
Cc1ccc2[nH]c3c(N4CCc5ccccc5C4)ncnc3c2c1	.	.	30.2	.	.	.
CC(OC(=O)C12CC3CC(CC(O)(C3)C1)C2)C(N)=O (centres undefined)	.	.	.	.	.	.
O=C(/C=C1\NC2(CCCC2)Cc2ccccc21)C(=O)N/N=C/c1ccc(O)c(O)c1	.	.	32.0	.	.	.
O=C(Nc1ccc([N+](=O)[O-])cc1)Nc1ccc2[nH]c(=O)[nH]c2c1	.	.	30	.	.	.
COC(=O)c1ccc(NCc2cc(O)ccc2O)cc1O	/	/	/	/	23	/
O=C(O)/C(=C/c1ccco1)NC(=O)c1ccccc1	.	.	.	.	.	.
CCOc1cc(/C=N/NC(=O)N/N=C/c2ccc(O)c(OCC)c2)ccc1O	.	/	.	.	.	.
COC(=O)c1cccc(NC(=O)/C(=C\c2ccco2)NC(=O)c2ccco2)c1	/	/	/	/	24.6	/
COC(=O)c1ccc(-c2ccco2)n1Cc1ccccc1Cl	.	.	.	.	.	.
COC(=O)C1=C(C)NC(C)=C(C(=O)OC)C1c1cn(-c2ccccc2)nc1-c1ccco1	.	.	.	.	31	.
CC(C)N1CC=C2C(C#N)=C(N)C(C#N)(C#N)[C@H](c3ccoc3)[C@H]2C1	63.8	.	.	.	/	49.1
CCOc1cc(C2NN=C(c3ccc(C)cc3)S2)ccc1O (centres undefined)	.	.	.	25.0	.	.
CCN(CC)C(=O)CSc1nnc([C@H](CCSC)NC(=O)OC(C)(C)C)o1	.	.	.	.	.	.
O=C(NCC1CCCO1)c1ccc2c(c1)N(Cc1ccccc1)C(=O)CS2=O (centres undefined)	.	.	.	.	24	.
COC(=O)c1ccc(Cn2nnc3c(=O)[nH]c(C4CCN(S(=O)(=O)c5ccc(F)cc5)CC4)nc32)cc1	.	/	35.5	.	.	.
NS(=O)(=O)c1ccc2c(c1)C(=NO)c1cc(S(N)(=O)=O)ccc1-2	.	/	.	.	.	.
COc1cc(C(=O)OC(C)C(=O)NC2CCCCC2C)c([N+](=O)[O-])cc1OC (centres undefined)	.	/	.	.	.	.
O=C(O)COc1ccccc1/C=C1\SC(=S)N(/N=C/c2ccccc2O)C1=O	.	.	.	.	22.5	.
O=C1CSc2ccc(C(=O)Nc3cccc(S(=O)(=O)Nc4ccc(Br)cc4)c3)cc2N1	.	.	.	.	21	.
COC(=O)CC1C(=O)NCCN1C(=O)c1ccccc1 (centres undefined)	.	.	.	.	.	.
COc1cccc2nc3cc(C)c(C)cc3nc12	48	.	.	.	.	.
CCn1c(C)nc2cc(C(=O)N/N=C/c3cccc(OC)c3O)ccc21	.	.	.	.	.	.
Cc1cc(C)nc(SCC(=O)N/N=C/c2cccnc2)n1	/	/	/	/	.	/
Cc1cc(SCC(=O)c2ccc(O)c(O)c2)nc2ccccc12	.	.	.	.	24	.
COC(=O)CC(c1ccccc1F)N1Cc2ccccc2C1=O (centres undefined)	.	/	.	.	.	.
O=C(CSc1ccccc1)N[C@@H](Cc1ccccc1)C(=O)O	.	.	.	.	.	.
COc1ccccc1N1C(=O)C=C(Sc2nc(C)cc(C)n2)C1=O	.	.	.	.	24	.
CCCSc1ccc(-c2nn(-c3ccccc3)cc2/C=C(/C#N)C(=O)NCCCOC)cc1	.	.	.	.	.	.
